For one compound, K and Activity results are on record in ChEMBL document CHEMBL1140873, “Interaction between double helix DNA fragments and a new topopyrone acting as human topoisomerase I poison” (Bioorg Med Chem, 2009).

Each structure is given as a SMILES string. Active and inactive are the calls of the source. The calls are words filed in the database; no cut-off is given here.

Experiment [1] is described as follows: Binding affinity to oligonucleotide d(CGTACG)2 by UV-visible spectroscopy. The method in brief:
(§1)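 Apparent DNA–drug binding constants measured by UV titration at 25 °C, read at λmax 376 nm. A 5.0 x 10^-? M aqueous drug stock was added in increasing amounts to a 1.0 x 10^-5 M oligonucleotide solution.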

Experiment [2] is described as follows: Binding affinity to oligonucleotide d(CGTACG)2 at [drug]/[DNA] ratio of 4 by NMR DOSY experiment. The method in brief:
(§2)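 DOSY at 25 °C on the complex in D2O, 0.1 M NaCl, 10 mM phosphate, pH 6.7, with drug at 5.4 mM. Gradient pulse 1.5 ms, 64 increments. Molecular mass was read from a calibration curve of diffusion standards from glucose up to trypsin (Mr 180–23,500).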

The nature of experiment [3]: Binding affinity to oligonucleotide d(CGTATACG)2 by UV-visible spectroscopy. The method in brief:
as §1

The nature of experiment [4]: Binding affinity to oligonucleotide d(ATGCGCAT)2 by UV-visible spectroscopy. In a few lines: as §1
Experiment [5] can be described thus: Binding affinity to oligonucleotide d(CGTACG)2 at [drug]/[DNA] ratio of 4 by NMR spectroscopy. In a few lines:
(§3)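 1H NMR titration at 600 MHz. A drug stock (23.4 mM) was added in increasing amounts to oligonucleotide up to R = [2]/[DNA] = 4.0. An inverse titration added DNA to 0.2 mM drug. Conditions were D2O, 10 mM phosphate, 0.1 M NaCl, pH 6.7, 25 °C. Shifts were referenced to external DSS.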

The nature of experiment [6]: Binding affinity to oligonucleotide d(CGTACG)2 at [drug]/[DNA] ratio of 1 by NMR spectroscopy. In a few lines:
as §3

The nature of experiment [7]: Binding affinity to oligonucleotide d(CGTACG)2 at [drug]/[DNA] ratio of 3 by NMR DOSY experiment. The method in brief:
as §2

A short description of experiment [8]: Binding affinity to oligonucleotide d(CGTACG)2 by single diffusion coefficient experiment. In a few lines:
as §2

Experiment [9] is described as follows: Binding affinity to oligonucleotide d(CGTACG)2 assessed as intercalation by single diffusion coefficient experiment. In a few lines: as §2
Experiment [10] can be described thus: Binding affinity to oligonucleotide d(CGTACG)2 at [drug]/[DNA] ratio of 2 by NOESY experiment. In a few lines: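 Phase-sensitive NOESY (TPPI) run at 25 °C in D2O and 15 °C in H2O/D2O 90:10. Sample was complex at R = 2 in 10 mM phosphate pH 6.7 with 100 mM NaCl. Mixing time 300 ms, 2K x 512 FIDs, 1.5 s recycle delay, 80 scans. Ligand–DNA NOEs were treated as transferred NOEs.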

`Cc1cc(=O)c2ccc3c(c2o1)C(=O)c1c(OCCN(C)C)cccc1C3=O`: the K is 4 ×10³ /M in experiment [1], 1 ×10³ /M in experiment [3] and 6 ×10³ /M in experiment [4]. In addition, the outcome in experiment [2], in experiment [5], in experiment [6], in [7], in experiment [8] and in [9] was Active. Further, in [10], the result was Active.
